The text below walks through data of ChEMBL document CHEMBL1142173, “Novel macrolide resistance module carried by the IncP-1beta resistance plasmid pRSB111, isolated from a wastewater treatment plant” (2007).

Assay type in all cases: functional
In experiment [1] the test system is Escherichia coli. Description: Antibacterial activity against Escherichia coli DH5-alpha containing macrolide-resistant pUC18-mph(E) region. The note with it: DH5alpha. A digest of the protocol: (§1)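 Host is E. coli DH5α carrying pUC18 with PCR-amplified fragments of the pRSB111 macrolide resistance region (covering mphR(E), mph(E) and/or mrx(E)). MIC is read per recombinant strain, with DH5α carrying empty pUC18 as control.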

In experiment [2] the test system is Escherichia coli. The experiment in a line: Antibacterial activity against Escherichia coli DH5alpha containing macrolide-resistant pUC18-mph(E)-mrx(E) region. An outline of the steps: as §1
The subject of experiment [3] is Escherichia coli. The experiment in a line: Antibacterial activity against Escherichia coli DH5-alpha containing pUC18. Conditions: DH5alpha. An outline of the steps: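 MIC measured for E. coli DH5α transformed with the empty vector pUC18, which served as the control. It was tested alongside DH5α carrying pUC18 clones of PCR-amplified fragments of the pRSB111 macrolide resistance region (mphR(E), mph(E), mrx(E)).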

The subject of experiment [4] is Pseudomonas sp. Description: Antibacterial activity against Pseudomonas sp. B13 GFP1 containing multiresistance plasmid pRSB101.
The subject of experiment [5] is Escherichia coli. Description: Antibacterial activity against Escherichia coli DH5-alpha containing macrolide-resistant pUC18-mrx(E) region. The note with it: DH5alpha. A digest of the protocol:
as §1

Experiment [6] deals with Pseudomonas sp. Description: Antibacterial activity against Pseudomonas sp. B13 GFP1.
The test system of experiment [7] is Pseudomonas sp. Description: Antibacterial activity against Pseudomonas sp. B13 GFP1 containing macrolide resistance plasmid pRSB111. A digest of the protocol: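 Host is Pseudomonas sp. strain B13 GFP1 carrying pRSB111, captured by exogenous mating from wastewater-plant final effluent. It is maintained in LB with erythromycin (300 μg/ml) at 30°C. MIC is in μg/ml, with the plasmid-free B13 GFP1 strain tested alongside.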

SMILES strings stand for the structures. Converted amounts (≈) assume the structure as drawn.

One may read the MIC as the least concentration at which growth counts as inhibited. Lower therefore signals inhibition by little substance. Regarding `CC[C@H]1OC(=O)[C@H](C)[C@@H](O[C@H]2C[C@@](C)(OC)[C@@H](O)[C@H](C)O2)[C@H](C)[C@@H](O[C@@H]2O[C@H](C)C[C@H](N(C)C)[C@H]2O)[C@](C)(O)C[C@@H](C)/C(=N\OCOCCOC)[C@H](C)[C@@H](O)[C@]1(C)O` [ROXITHROMYCIN], the MIC was 550 µg/mL (≈ 657 µM) in the experiment with Escherichia coli [1]; 2500 µg/mL (≈ 2990 µM) in the experiment with Escherichia coli [2]; 450 µg/mL (≈ 538 µM) in the experiment on Escherichia coli [3]; 1200 µg/mL (≈ 1430 µM) with Pseudomonas sp. [4]; 300 µg/mL (≈ 358 µM) in the experiment with Escherichia coli [5]; 25 µg/mL (≈ 29.9 µM) against Pseudomonas sp. [6]. For the same compound, in the experiment on Pseudomonas sp. [7], 1400 µg/mL (≈ 1670 µM) was the least that counted as inhibitory (MIC).

Turning to `CC[C@H]1OC(=O)C[C@@H](O)[C@H](C)[C@@H](O[C@@H]2O[C@H](C)[C@@H](O[C@H]3C[C@@](C)(O)[C@@H](O)[C@H](C)O3)[C@H](N(C)C)[C@H]2O)[C@@H](CC=O)C[C@@H](C)C(=O)/C=C/C(C)=C/[C@@H]1CO[C@@H]1O[C@H](C)[C@@H](O)[C@@H](OC)[C@H]1OC` [TYLOSIN], the MIC against Pseudomonas sp. [4] came out at 150 µg/mL (≈ 164 µM); in the experiment with Pseudomonas sp. [6] it was 150 µg/mL (≈ 164 µM); against Pseudomonas sp. [7], 400 µg/mL (≈ 437 µM).

Regarding `CC[C@H]1OC(=O)[C@H](C)[C@@H](O[C@H]2C[C@@](C)(OC)[C@@H](O)[C@H](C)O2)[C@H](C)[C@@H](O[C@@H]2O[C@H](C)C[C@H](N(C)C)[C@H]2O)[C@](C)(O)C[C@@H](C)C(=O)[C@H](C)[C@@H](O)[C@]1(C)O` [ERYTHROMYCIN], the minimum inhibitory concentration (MIC) came to 250 µg/mL (≈ 341 µM) with Escherichia coli [1]; 2400 µg/mL (≈ 3270 µM) against Escherichia coli [2]; 200 µg/mL (≈ 273 µM) in the experiment with Escherichia coli [3]; 2500 µg/mL (≈ 3410 µM) with Pseudomonas sp. [4]; 150 µg/mL (≈ 204 µM) against Escherichia coli [5]; 20 µg/mL (≈ 27.3 µM) against Pseudomonas sp. [6]. In addition, the MIC against Pseudomonas sp. [7] was 2500 µg/mL (≈ 3410 µM).
